Experimental data taken from ChEMBL document CHEMBL3352189 (J Med Chem, 2014).
Calls of active or inactive are those of the source. The rule behind the calls is not given here.

Assays:
[1] = test system: Venezuelan equine encephalitis virus; test: Antiviral activity against Venezuelan equine encephalitis virus TC83 infected in Vero 76 cells assessed as reduction in virus-induced cytopathic effect after 2 days by Celltiter-Glo reagent based assay; type: functional, organism-based; conditions: TC83, Vero 76, 48 h
[2] = Cytotoxicity against african green monkey Vero 76 cells after 3 days by Celltiter-Glo reagent based assay; type: cell-based; conditions: chlorocebus sabaeus, vero 76, 72 h
Summary of the method: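 Vero 76 cells were seeded overnight at 12 000/well and given an 8-point 2-fold compound series (20 mM DMSO stock) in EMEM/10% FBS with no virus. Viability was read by CellTiter-Glo after 3 days relative to untreated cells. Run in duplicate; CC50 from a four-parameter logistic or sigmoidal fit.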

[3] = Selectivity index, ratio of CC50 for african green monkey Vero 76 cells to EC50 for Venezuelan equine encephalitis virus TC83; type: toxicity, cell-based; conditions: read-out: Ratio CC50/EC50
[4] = test system: Venezuelan equine encephalitis virus; test: Antiviral activity against Venezuelan equine encephalitis virus V3526 infected in Vero 76 cells assessed as reduction in virus-induced cytopathic effect after 2 days by Celltiter-Glo reagent based assay; type: functional, organism-based; conditions: V3526, Vero 76, 48 h
[5] = test system: Venezuelan equine encephalitis virus; test: Antiviral activity against Venezuelan equine encephalitis virus TrD infected in Vero 76 cells assessed as reduction in virus-induced cytopathic effect after 2 days by Celltiter-Glo reagent based assay; type: functional, organism-based; conditions: Vero 76, 48 h
[6] = test system: Venezuelan equine encephalitis virus; test: Antiviral activity against Venezuelan equine encephalitis virus TC83 infected in Vero 76 cells assessed as reduction in viral titer at 1 uM by crystal violet staining based microplaque assay relative to untreated control; type: functional
[7] = test system: Venezuelan equine encephalitis virus; test: Antiviral activity against Venezuelan equine encephalitis virus TrD infected in Vero 76 cells assessed as reduction in viral titer at 5 uM by crystal violet staining based microplaque assay relative to untreated control; type: functional, organism-based
[8] = Aqueous solubility in PBS buffer; type: physicochemical
Summary of the method: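 Solubility measured in 1× PBS at pH 7.4.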

Structure (SMILES)	EC50 [1] [µM]	CC50 [2] [µM]	selectivity ratio [3]	further results
CCN1CCN(Cc2nc3ccc(S(=O)(=O)O)cc3c(=O)n2-c2ccccc2)CC1	> 25	> 50	–	–
CCN1CCN(Cc2nc3ccc([N+](=O)[O-])cc3c(=O)[nH]2)CC1	> 25	> 50	–	–
O=c1c2cc([N+](=O)[O-])ccc2nc(C2CCNCC2)n1-c1ccccc1	3.6	> 50	> 13.9	–
COc1ccccc1-n1c(CN2CCNCC2)nc2ccc([N+](=O)[O-])cc2c1=O	> 25	> 50	–	–
CN1CCN(C)/C(=N/c2ccc(C(F)(F)F)cc2C(=O)Nc2ccccc2)C1	22.3	> 50	> 2.2	–
CCN1CCN(Cc2nc3ccc(C(=O)N(C)C)cc3c(=O)n2-c2ccccc2)CC1	> 25	> 50	–	–
CN1CCN(C)/C(=N/c2cc(F)ccc2C(=O)Nc2ccccc2)C1	> 25	> 50	–	–
CCN1CCN(Cc2nc3ccc([N+](=O)[O-])cc3c(=O)n2-c2cccc(F)c2)CC1	0.4	> 50	> 125	–
CN(C)c1cccc(-n2c(CN3CCNCC3)nc3ccc([N+](=O)[O-])cc3c2=O)c1	> 25	> 50	–	–
CCN1CCN(Cc2nc3ccc([N+](=O)[O-])cc3c(=O)n2-c2ccccc2)CC1	0.3	> 50	> 167	–
O=c1c2cc([N+](=O)[O-])ccc2nc(CN2CCCCC2)n1-c1ccccc1F	4.7	> 50	> 10.6	–
CN1CCN(C)/C(=N/c2ccc(C#N)cc2C(=O)Nc2ccccc2)C1	0.4	> 50	> 125	–
COc1cccc(NC(=O)c2cc([N+](=O)[O-])ccc2/N=C2\CN(C)CCN2C)c1	8.1	> 50	> 6.2	–
O=c1c2cc([N+](=O)[O-])ccc2nc(CN2CCNCC2)n1-c1ccccc1F	0.2	> 50	> 250	–
O=c1c2cc([N+](=O)[O-])ccc2nc(CN2CCN(c3ccccc3)CC2)n1-c1ccccc1F	> 25	> 50	–	–
CC(C)NC(=O)c1cc([N+](=O)[O-])ccc1/N=C1\CN(C)CCN1C	> 25	> 50	–	–
CCN1CCN(Cc2nc3ccc([N+](=O)[O-])cc3c(=O)n2C)CC1	> 25	> 50	–	–
O=c1c2cc([N+](=O)[O-])ccc2nc(CN2CCNCC2)n1-c1ccccc1	0.2	> 50	> 250	–
CCN1CCN(Cc2nc3ccc(I)cc3c(=O)n2-c2ccccc2)CC1	17.1	> 50	> 2.9	–
CN1CCN(C)/C(=N/c2cc(F)c(F)cc2C(=O)Nc2ccccc2)C1	4.4	> 50	> 11.4	–

Structure (SMILES)	EC50 [1] [µM]	CC50 [2] [µM]	selectivity ratio [3]	further results
O=c1c2cc([N+](=O)[O-])ccc2nc(CN2CCNCC2)n1-c1ccsc1	1.4	> 50	> 35.7	–
CN1CCN(C)/C(=N/c2ccc(C#N)cc2C(=O)Nc2ccccc2F)C1	3.7	> 50	> 13.5	–
CCN1CCN(Cc2nc3ccc(C(F)(F)F)cc3c(=O)n2-c2ccccc2F)CC1	> 25	> 50	–	–
CCN1CCN(Cc2nc3ccc(-c4cccnc4)cc3c(=O)n2-c2ccccc2)CC1	> 25	> 50	–	–
CN1CCN(C)/C(=N/c2ccccc2C(=O)Nc2ccccc2)C1	> 25	> 50	–	–
CCN1CCN(Cc2nc3ccc([N+](=O)[O-])cc3c(=O)n2-c2ccccc2F)CC1	0.8	> 50	–	EC50 [4]: 0.3 µM; EC50 [5]: 0.6 µM; fold change (FC) [6]: 3; inhibition [7]: Active; solubility [8]: > 122 µg/mL
CCN1CCN(Cc2nc3ccc(-c4nnn[nH]4)cc3c(=O)n2-c2ccccc2)CC1	> 25	> 50	–	–
COc1cccc(-n2c(CN3CCNCC3)nc3ccc([N+](=O)[O-])cc3c2=O)c1	5.1	> 50	> 9.8	–
COc1ccccc1NC(=O)c1cc([N+](=O)[O-])ccc1/N=C1\CN(C)CCN1C	33.7	> 50	> 1.5	–
CN1CCN(C)/C(=N/c2ccc(C#N)cc2C(=O)Nc2cccc(F)c2)C1	0.8	> 50	> 62.5	–
CN1CCN(C)/C(=N/c2cc([N+](=O)[O-])ccc2C(=O)Nc2ccccc2)C1	8.4	> 50	> 6	–
CN1CCN(C)/C(=N/c2ccc([N+](=O)[O-])cc2C(=O)Nc2ccsc2)C1	0.5	> 50	100	–
CN1CCN(C)/C(=N/c2ccc([N+](=O)[O-])cc2C(=O)Nc2ccccc2F)C1	0.2	> 50	> 250	–
CCN1CCN(Cc2nc3ccc([N+](=O)[O-])cc3c(=O)n2-c2ccc(F)cc2)CC1	0.8	> 50	> 62.5	–
CN1CCN(C)/C(=N/c2cc(F)c(C#N)cc2C(=O)Nc2ccccc2)C1	0.4	> 50	> 125	–
CN1CCN(C)/C(=N/c2ccc(F)cc2C(=O)Nc2ccccc2)C1	6.4	> 50	> 7.8	–
O=C1CN(Cc2nc3ccc([N+](=O)[O-])cc3c(=O)n2-c2ccccc2F)CCN1	> 25	> 50	–	–
O=c1c2cc([N+](=O)[O-])ccc2nc(CN2CCCNC2)n1-c1ccccc1	1.1	> 50	> 45.5	–
CNCCCN(C)Cc1nc2ccc([N+](=O)[O-])cc2c(=O)n1-c1ccccc1	0.6	> 50	> 83.3	–
CCN1CCN(Cc2nc3ccc([N+](=O)[O-])cc3c(=O)n2Cc2ccccc2)CC1	> 25	> 50	–	–

Structure (SMILES)	EC50 [1] [µM]	CC50 [2] [µM]	selectivity ratio [3]	further results
CN1CCN(Cc2nc3ccc([N+](=O)[O-])cc3c(=O)n2-c2ccccc2F)CC1	0.8	> 50	> 62.5	–
COc1ccc(-n2c(CN3CCNCC3)nc3ccc([N+](=O)[O-])cc3c2=O)cc1	0.2	> 50	> 250	–
CCN1CCN(Cc2nc3ccc(C#N)cc3c(=O)n2-c2ccccc2)CC1	1.1	> 50	> 45.5	–
CCN1CCN(c2nc3ccc([N+](=O)[O-])cc3c(=O)n2-c2ccccc2)CC1	> 25	> 50	–	–
CCN1CCN(Cc2nc3ccc(C(N)=O)cc3c(=O)n2-c2ccccc2)CC1	> 25	> 50	–	–
COC(=O)c1ccc(/N=C2\CN(C)CCN2C)c(C(=O)Nc2ccccc2)c1	2	> 50	> 25	–
CC(C)N1CCN(Cc2nc3ccc([N+](=O)[O-])cc3c(=O)n2-c2ccccc2F)CC1	4.4	> 50	> 11.4	–
O=c1c2cc([N+](=O)[O-])ccc2nc(CN2CCCNCC2)n1-c1ccccc1	0.9	> 50	> 55.6	–
CCN1CCN(Cc2nc3ccc(C(=O)O)cc3c(=O)n2-c2ccccc2)CC1	> 25	> 50	–	–
CCN1CCN(C)C/C1=N\c1ccc([N+](=O)[O-])cc1C(=O)Nc1ccccc1	0.05	> 50	> 1000	–
CN1CCN(C)/C(=N/c2ccc([N+](=O)[O-])cc2C(=O)Nc2ccc(F)cc2)C1	0.09	> 50	> 556	–
CCN1CCN(Cc2nc3ccccc3c(=O)n2-c2ccccc2F)CC1	> 25	> 50	–	–
CCN1CCN(Cc2nc3ccc([N+](=O)[O-])cc3c(=O)n2C(C)C)CC1	> 25	> 50	–	–
O=c1c2cc([N+](=O)[O-])ccc2nc(CN2CCOCC2)n1-c1ccccc1F	8.7	> 50	> 5.7	–
CN(C)c1ccc(-n2c(CN3CCNCC3)nc3ccc([N+](=O)[O-])cc3c2=O)cc1	> 25	> 50	–	–
CN1CCN(C)/C(=N/c2ccc([N+](=O)[O-])cc2C(=O)Nc2cccc(F)c2)C1	0.1	> 50	> 500	–
CCN1CCN(Cc2nc3ccc(-c4ccccn4)cc3c(=O)n2-c2ccccc2)CC1	> 25	> 50	–	–
CN1CCN(C)/C(=N/c2ccc([N+](=O)[O-])cc2C(=O)NCc2ccccc2)C1	3.7	> 50	> 13.5	–
CN1CCN(C)/C(=N/c2cc(Cl)c(C#N)cc2C(=O)Nc2ccccc2)C1	0.1	> 50	> 500	–
